KCNK3 block: human KCNK3 channel inhibition, primary screen; O14649; CHO-KCNK3 thallium flux, FluxOR fluorescence; stronger effect = lower value; B-score at 10 µM; 340,000 compounds, 0.84% hits; AID 602410;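 active = B-score under library mean minus 4 SD, starting fluorescence ratio at most library mean plus 5 SD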;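 also: more negative B-score means stronger inhibition of thallium flux through KCNK3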
PHOSPHO1 block: inhibitors of human PHOSPHO1 phosphatase; Q8TCT1; recombinant PHOSPHO1, absorbance phosphatase assay; inhibition, % at 13.3 µM; 290,000 compounds, 1.1% hits; AID 1565; in the data active = inhibition above about 60%
KCNQ1 act: human KCNQ1 channel potentiation or activation. 310,000 compounds, 0.35% hits. P51787. B-score at 10 µM. CHO-K1 KCNQ1, thallium flux FluxOR fluorescence; stronger effect = higher value. AID 2648;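 active = fluorescence ratio B-score, a plate-corrected score, at least three library SD, with initial intensity B-score within 5 SD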
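Assay system: CHO-K1 cells stably expressing KCNQ1; Medium: assay buffer with matched DMSO; Also added: K+/Tl+ depolarizing stimulus; Dosing: single dose; Timing: dye 90 min, compound 20 min, room temperature; Measured by: kinetic FluxOR thallium fluorescence, 10-s 1-Hz baseline, 110-s post-stimulus read; Read-out: peak-minus-minimum fluorescence over initial fluorescence, negative-control normalized, B-scored.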
KCNK9 block: inhibitors of human KCNK9 two-pore domain potassium channel; 310,000 compounds, 1.2% hits; AID 488922; Q9NPC2; B-score at 10 µM; HEK293 KCNK9, FluxOR thallium flux fluorescence; stronger effect = lower value;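 active = ratio B-score over 3 SD below the library mean, with starting fluorescence within 5 SD of its mean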;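 also: negative B-score means less thallium flux so channel inhibition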
KCNQ1 block: blocks the human KCNQ1 potassium channel; P51787; CHO-K1 KCNQ1, FluxOR thallium flux fluorescence; stronger effect = higher value; B-score at 10 µM; 310,000 compounds, 1.3% hits; AID 2642;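 active = compounds whose thallium flux B-score, printed positive for inhibition, exceeds three library SD while starting fluorescence stays within three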;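 also: channel opened by potassium depolarization with thallium stimulus after 20 min compound exposure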
hERG rescue: compounds protecting human hERG from proarrhythmic drug block. activation (rescue from dofetilide block), less the hit threshold, % at 10 µM. CHO-hERG, FluxOR thallium flux, dofetilide IC70 present. 310,000 compounds, 0.51% hits;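 active = activation above the mean of controls blocked by dofetilide plus 5 SD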;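 also: thallium influx through hERG after potassium depolarization seen as dye fluorescence rise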
Target sequence (Q12809 whole entry, looked up): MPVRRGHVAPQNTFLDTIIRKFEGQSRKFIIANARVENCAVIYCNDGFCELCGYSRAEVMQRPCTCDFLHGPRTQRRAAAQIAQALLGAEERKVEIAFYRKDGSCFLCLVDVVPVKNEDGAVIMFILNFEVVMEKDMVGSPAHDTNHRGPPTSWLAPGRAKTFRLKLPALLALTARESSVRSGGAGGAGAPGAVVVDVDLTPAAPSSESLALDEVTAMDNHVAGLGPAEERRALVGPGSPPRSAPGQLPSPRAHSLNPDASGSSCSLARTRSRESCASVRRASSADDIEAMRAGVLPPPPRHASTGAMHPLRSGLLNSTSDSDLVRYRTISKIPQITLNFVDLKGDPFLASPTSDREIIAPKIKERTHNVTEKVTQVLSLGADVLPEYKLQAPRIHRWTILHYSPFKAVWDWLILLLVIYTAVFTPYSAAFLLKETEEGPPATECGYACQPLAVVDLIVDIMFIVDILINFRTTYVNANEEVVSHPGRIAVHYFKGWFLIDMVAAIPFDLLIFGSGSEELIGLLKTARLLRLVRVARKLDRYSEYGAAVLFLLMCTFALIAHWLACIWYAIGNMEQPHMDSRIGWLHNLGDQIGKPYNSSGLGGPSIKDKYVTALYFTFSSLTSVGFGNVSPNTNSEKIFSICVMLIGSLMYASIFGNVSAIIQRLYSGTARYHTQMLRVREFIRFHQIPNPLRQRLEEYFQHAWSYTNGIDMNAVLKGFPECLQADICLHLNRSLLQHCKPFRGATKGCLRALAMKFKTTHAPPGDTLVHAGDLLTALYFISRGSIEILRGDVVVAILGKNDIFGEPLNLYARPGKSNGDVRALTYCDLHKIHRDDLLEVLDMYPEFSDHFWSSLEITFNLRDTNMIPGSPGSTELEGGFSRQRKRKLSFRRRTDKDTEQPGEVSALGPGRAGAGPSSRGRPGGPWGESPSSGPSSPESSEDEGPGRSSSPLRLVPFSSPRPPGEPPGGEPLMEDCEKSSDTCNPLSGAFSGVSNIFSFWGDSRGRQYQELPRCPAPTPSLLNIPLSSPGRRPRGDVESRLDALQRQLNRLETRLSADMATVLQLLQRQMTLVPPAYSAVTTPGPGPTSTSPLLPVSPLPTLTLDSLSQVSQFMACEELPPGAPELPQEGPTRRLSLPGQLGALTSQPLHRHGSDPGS
KCNK9 block conf: confirmation of human KCNK9 potassium channel inhibitors; shares compounds with KCNK9 block; HEK293 KCNK9 cells, FluxOR thallium flux fluorescence; inhibition, % at 10 µM; 4,900 compounds, 43% hits; AID 492992;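 active = thallium signal inhibited by more than 5 SD of the compound-free buffer control wells, on both duplicate plates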;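 also: 0% = assay buffer control wells without compound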
Kir21 sel: mouse Kir2.1 off-target activity of KCNK9 modulators. shares compounds with KCNK9 block. Kir2.1 cells, FluxOR thallium flux fluorescence. inhibition, % at 10 µM. 4,900 compounds, 4% hits. AID 492993;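 active = thallium signal drop more than 5 SD beyond the mean of the no-compound control wells, seen in both duplicate plates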;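 also: signal is fluorescence rise after thallium addition divided by baseline fluorescence; plate controls were assay buffer only for no effect and full block by chlorpromazine control for full effect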
HEK293 Tl ctr: second counter-screen for KCNK9 modulators: effect in non-induced cells. shares compounds with KCNK9 block. non-induced KCNK9-HEK293, FluxOR thallium flux. inhibition, % at 10 µM. 4,900 compounds, 40% hits;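 active = thallium signal drop beyond 5 SD of the untreated control mean, on both duplicate plates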;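 also: plate controls were buffer only IC0 wells for no effect and SID17386958 at its maximal inhibitory level for full effect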
* hit, by the source's call; i = inactive; nt = not tested or not shown. Only some compounds are listed: those with a hit (about 4% of all), similar ones and a draw of the others.

SMILES | KCNK3 block | PHOSPHO1 block | KCNQ1 act | KCNK9 block | KCNQ1 block | hERG rescue | KCNK9 block conf | Kir21 sel | HEK293 Tl ctr
CC(C)OC(=O)c1c(NS(=O)(=O)c2ccccc2)sc2c1CCCC2 | i | -42 | 31* | i | i | 18* | i | i | i
O=C(O)CNC(=O)c1ccc(Sc2ccccc2)c([N+](=O)[O-])c1 | i | 7 | i | i | i | -13 | nt | nt | nt
Cc1ccc(O)c(CNc2cccc3cccnc23)c1 | i | 18 | i | -9.7* | i | -17 | 60%* | i | 36%*
O=C(CCCSc1nc2ccccc2s1)Nc1nccs1 | i | 27 | i | i | i | -16 | nt | nt | nt
Cc1cccc(NC(=O)C2CC(=O)N(c3ccc4c(c3)OCCO4)C2)n1 (stereo unspecified) | i | nt | nt | nt | nt | nt | nt | nt | nt
CCC(CC)C(=O)Nc1ccncc1 | nt | -1 | i | i | i | -15 | nt | nt | nt
O=c1[nH]c(SCc2ccccc2F)nc2ccccc12 | i | 37 | i | i | i | -6 | nt | nt | nt
CCCCn1c(NCc2ccccc2O)nc2ccccc21 | i | 2 | i | i | i | -11 | nt | nt | nt
COc1cc(OC)cc(C(=O)N[C@H](C(=O)N2CCc3ccccc32)C(C)C)c1 | i | -2 | i | -11* | i | -8 | 71%* | i | 31%*
Cc1[nH][nH]c(=O)c1C(c1ccc(-c2ccc(Cl)c(Cl)c2)o1)c1c(C)[nH][nH]c1=O | i | 30 | 10* | i | i | -8 | i | i | i
CC(C)C[C@H]1C(=O)N2CCC[C@H]2[C@]2(O)O[C@](NC(=O)C3C=C4c5cccc6[nH]c(Br)c(c56)C[C@H]4N(C)C3)(C(C)C)C(=O)N12 (stereo partly specified) | i | nt | i | i | 7* | -9 | i | i | i
O=C(Cc1csc(-c2cccc(Cl)c2)n1)Nc1cccc(S(=O)(=O)NC2=NCCC2)c1 | i | nt | i | i | i | -14 | nt | nt | nt
CC(=O)Nc1cc2c(c([N+](=O)[O-])c1C)C(C)(C)CC2(C)C | i | nt | nt | nt | nt | nt | nt | nt | nt
Fc1ccccc1CNCCC(Cc1ccccc1)c1ccc2c(c1)OCO2 (stereo unspecified) | i | 8 | i | i | i | -21 | nt | nt | nt
CCn1c(-c2csc(-c3ccccc3)n2)n[nH]c1=S | i | 60 | i | i | i | -5 | nt | nt | nt
Cc1ccc(-c2ccc(/C=C3\C(=O)ON=C3c3ccccc3)o2)c([N+](=O)[O-])c1 | i | 9 | 8* | i | i | -48 | i | i | 32%*
CCOC(=O)C1CCN(S(=O)(=O)c2ccc3[nH]c(=O)c(=O)[nH]c3c2)CC1 | i | 20 | i | i | i | -9 | nt | nt | nt
